Activity calls are given as the source filed them.
Assays:
HCT-116 [1] = assay: Cytotoxicity against human HCT 116 with wild type p53 at 0.008 to 124 uM by MTT assay; type: functional
In short: (§1)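 HCT116 p53+/+ and p53-/- cells grown in McCoy's medium with 2 mM L-glutamine, 1 mM sodium pyruvate, penicillin/streptomycin and 10% FBS at 37 °C, 5% CO2. Seeded at 4 × 10^5 cells/well and left to attach for 24 h. Exposed to 0-78 µg/mL compound for 72 h. MTT added (final 0.25 mg/mL) for 3 h, formazan dissolved in DMSO, A570 read, IC50 by curve fitting.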

HCT-116 [2] = assay: Cytotoxicity against human HCT 116 with null p53 mutant p53 at 0.008 to 124 uM by MTT assay; type: functional; in short: as §1
HCT-116 [3] = assay: Cytotoxicity against human HCT 116 with wild type p53 at 0.009 to 152 uM by MTT assay; type: functional; in short: as §1
HCT-116 [4] = assay: Cytotoxicity against human HCT 116 with null p53 mutant at 0.009 to 152 uM by MTT assay; type: functional; in short: as §1
[5] = tested on: Human immunodeficiency virus 1; assay: Antiviral activity against HIV1 at 10 ug/ml; type: functional, organism-based
HCT-116 [6] = assay: Cytotoxicity against human HCT 116 with wild type p53 at 0.006 to 103 uM by MTT assay; type: functional; in short: as §1
[7] = tested on: Human immunodeficiency virus 1; assay: Antiviral activity against HIV1 at 1 ug/ml; type: functional, organism-based
HCT-116 [8] = assay: Cytotoxicity against human HCT 116 with null p53 mutant at 0.006 to 103 uM by MTT assay; type: functional; in short: as §1

Measured: Activity

C/C(Cl)=C/C=C/C=C/C=C/C=C/C(O)=C1\C(=O)[C@H](CC(N)=O)N([C@@H]2OC[C@@H](O)[C@H](O)[C@H]2O)C1=O
inactive: all assays above

CO[C@@H]1[C@H](O[C@@H]2CO[C@@H](O[C@@H]3[C@@H](O)[C@H](O)CO[C@H]3N3C(=O)/C(=C(O)/C=C/C=C/C=C/C=C/C=C(/C)Cl)C(=O)[C@@H]3CC(N)=O)[C@@H](O)[C@@H]2O)O[C@H](C)[C@H]1O
inactive: all assays above

C/C(Cl)=C/C=C/C=C/C=C/C=C/C(O)=C1\C(=O)[C@H](CC(N)=O)N([C@@H]2OC[C@@H](O)[C@H](O)[C@H]2O[C@@H]2OC[C@@H](O)[C@@H](O)[C@@H]2O)C1=O
inactive: all assays above

Reference: ChEMBL document CHEMBL1142570, “Aurantosides G, H, and I: three new tetramic acid glycosides from a Papua New Guinea Theonella swinhoei” (J Nat Prod, 2005)
